Measurements published in PubChem BioAssay AID492975 (The Scripps Research Institute Molecular Screening Center, 2010).
Active and inactive are the calls of the source.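 The calls were made as follows: active = inhibition above 50% of the malaria lysate aminopeptidase activity; inactive = inhibition of 50% or less.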

Each compound was assayed against Aspartyl aminopeptidase (Plasmodium falciparum (isolate 3D7)) (UniProt Q8I2J3) (assay: PfM18AAP inhibition in parasite lysate, late-stage follow-up, cell lysate, fluorescence, malaria cell lysate, powder samples (AID 492975)). Conditions: P. falciparum lysate, H-Glu-NHMec fluorogenic substrate; at 5 µM; stronger effect = higher value.
Outline: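 Assay system: Plasmodium falciparum cell lysate with native PfM18 aspartyl aminopeptidase; quantity: malaria cell lysate at 10 µg/mL final; dosing: single compound dose of 5 µM final; timing: 10 min pre-incubation, 30 min reading; measured by: fluorescence 370/460 nm, 1-min intervals; read-out: % inhibition versus control wells; controls: no-compound and no-lysate control wells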

Aspartyl aminopeptidase (Plasmodium falciparum (isolate 3D7)), sequence (Q8I2J3 whole entry, looked up): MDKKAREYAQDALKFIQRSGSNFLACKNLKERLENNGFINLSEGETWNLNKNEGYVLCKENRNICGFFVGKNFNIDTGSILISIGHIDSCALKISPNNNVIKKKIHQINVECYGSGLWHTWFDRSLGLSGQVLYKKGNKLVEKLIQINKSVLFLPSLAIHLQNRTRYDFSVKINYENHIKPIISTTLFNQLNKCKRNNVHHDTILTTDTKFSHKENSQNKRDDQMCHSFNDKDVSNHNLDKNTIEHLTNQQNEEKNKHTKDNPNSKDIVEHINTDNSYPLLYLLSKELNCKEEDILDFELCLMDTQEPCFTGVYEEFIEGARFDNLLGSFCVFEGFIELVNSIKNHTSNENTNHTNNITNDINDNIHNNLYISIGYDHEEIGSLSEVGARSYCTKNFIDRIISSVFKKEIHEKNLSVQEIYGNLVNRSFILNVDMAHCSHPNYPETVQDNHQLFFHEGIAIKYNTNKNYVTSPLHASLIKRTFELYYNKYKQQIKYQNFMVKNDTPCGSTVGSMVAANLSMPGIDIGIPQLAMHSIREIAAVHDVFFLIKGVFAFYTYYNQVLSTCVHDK

| Compound | inhibition |
| --- | --- |
| O=c1c(O)c(-c2ccc(O)c(O)c2)oc2cc(O)cc(O)c12 | 80% |
| Cc1cc(C)cc(C(=O)n2cnnc2N)c1 | 11% (inactive) |
| COc1ccc2nc(C)cc(SCC(=O)N/N=C/c3ccc(O)c(O)c3)c2c1 | 83% |
| CC(C)n1c(SCC(=O)Nc2nncs2)nnc1-c1ccco1 | 11% (inactive) |
| O=C(O)c1cn[nH]c1-n1cnnn1 | 7% (inactive) |
| O=C(CSc1nc2ccccc2c(=O)[nH]1)c1ccc(O)c(O)c1 | 79% |
| O=C(CNC(=O)c1ccccc1)NCCc1ccc(O)c(O)c1 | 94% |
| Cc1cccc(NC(=S)Nn2cnnc2)c1C | 12% (inactive) |
| OC(Cn1cnnc1)c1ccccc1 (stereo not given) | 12% (inactive) |
| Nc1nncn1C(=O)CCCOc1ccc(Cl)cc1Cl | 3% (inactive) |
| O=c1[nH]c(=S)[nH]c(O)c1/C=C1\C=c2ccccc2=N1 | 41% (inactive) |
| Cc1c(Cl)cccc1NC(=O)Nn1cnnc1 | 10% (inactive) |
| CC1(C)CC2(CC(c3ccccc3F)c3ccc(O)c(O)c3O2)NC(=S)N1 (stereo not given) | 89% |
| Oc1ccc(-c2csc(-c3ccccc3)n2)cc1O | 94% |
| Br/C(C=Nn1cnnc1)=C\c1ccccc1 | 14% (inactive) |
| O=c1c2c([N+](=O)[O-])cc([N+](=O)[O-])cc2sn1Cc1ccccc1 | 94% |
| O=C(Nn1cnnc1)c1csc2ccccc12 | 5% (inactive) |
| CCOC(=O)C1=C(CS(=O)(=O)c2ccc(F)cc2)NC(=O)NC1c1ccc(O)c(O)c1 (stereo not given) | 90% |
| O=C(O)c1ccc(O)c(O)c1 | 94% |
| Cc1ccc([N+](=O)[O-])cc1-c1[nH]c(-c2ccc(O)c(O)c2)nc1-c1ccccc1 | 92% |

| Compound | inhibition |
| --- | --- |
| O=C(CSc1ncn[nH]1)OCN1C(=O)c2ccccc2C1=O | 49% (inactive) |
| Oc1cc(O)c2c(c1)O[C@H](c1ccc(O)c(O)c1)[C@H](O)C2 | 89% |
| O=C(Nc1ccc(Br)cc1Cl)Nn1cnnc1 | 28% (inactive) |
| COc1cc([N+](=O)[O-])ccc1NC(=O)Nn1cnnc1 | 0% (inactive) |
| COC(=O)CN(n1cnnc1)S(=O)(=O)c1ccccc1 | 0% (inactive) |
| Cc1cc(=O)[nH]c(SCC(=O)c2ccc(O)c(O)c2)n1 | 61% |
| O=C(Nc1cccc(Cl)c1Cl)Nn1cnnc1 | 26% (inactive) |
| CN1CCc2cccc3c2[C@@H]1Cc1ccc(O)c(O)c1-3 | 84% |
| O=C(CSc1ncn[nH]1)Nc1nc(-c2ccccc2)ns1 | 12% (inactive) |
| COc1cccc(-c2cc(C(=O)Nn3cnnc3)c3ccccc3n2)c1 | 0% (inactive) |
| COc1ccc(C(=O)n2cnnc2N)cc1 | 12% (inactive) |
| O=C(Nn1cnnc1)c1ccccc1-c1ccccc1 | 10% (inactive) |
| COc1ccc(Cl)cc1NC(=O)Nn1cnnc1 | 21% (inactive) |
| O=C(CSc1nn(-c2ccccc2)c(=S)s1)Nn1cnnc1 | 9% (inactive) |
| CC1(C)CC(=O)c2c(oc3cc(O)c(O)cc23)C1 | 85% |
| CCN(CC)S(=O)(=O)c1ccc(C(=O)Nn2cnnc2)cc1 | 31% (inactive) |
| O=c1[nH]c(CSc2ncn[nH]2)nc2ccccc12 | 15% (inactive) |
| NCCc1ccc(O)c(O)c1 | 70% |
| Oc1ccc(-c2csc(-c3cccnc3)n2)cc1O | 99% |
| COc1ccc(NC(=O)NNC(=O)CCc2ccc(O)c(O)c2)cc1OC | 86% |

| Compound | inhibition |
| --- | --- |
| O=C(NC(=S)Nn1cnnc1)c1ccccc1Br | 14% (inactive) |
| COc1cccc2c(SCC(=O)N/N=C/c3ccc(O)c(O)c3)cc(C)nc12 | 80% |
| Cc1ccc(Cl)cc1NC(=S)Nn1cnnc1 | 16% (inactive) |
| COC(=O)CN(n1cnnc1)S(=O)(=O)c1ccc(C)cc1 | 6% (inactive) |
| S=C(Nc1cc(Cl)ccc1Cl)Nn1cnnc1 | 20% (inactive) |
| O=C(Nc1ccc(Cl)c(Cl)c1)Nn1cnnc1 | 84% |
| Cc1nc(-c2ccc(O)c(O)c2)cs1 | 95% |
| Cc1ccc(-n2c(O)c(/C=N/n3cnnc3)c3ccccc3c2=O)cc1 | 12% (inactive) |
| Cc1ccc(NC(=S)Nn2cnnc2)c(C)c1 | 7% (inactive) |
| Cc1nc2ccccn2c1C(=O)NNC(=O)Nc1ccccc1 | 53% |
| CCc1ccccc1NC(=S)Nn1cnnc1 | 14% (inactive) |
| O=[N+]([O-])c1cc([N+](=O)[O-])c2cccnc2c1Oc1ccccc1O | 85% |
| CCC(C)c1ccc(O)c(N)c1 (stereo not given) | 95% |
| O=S(=O)(Nn1cnnc1)c1ccccc1 | 2% (inactive) |
| CC1=NNC(=O)/C1=C\c1cn(-c2ccccc2)nc1-c1ccc(F)cc1 | 68% |
| O=C(O)CSc1ncn[nH]1 | 66% |
| Oc1ccc(/C=C/c2cc(O)cc(O)c2)cc1 | 66% |
| Cc1cc(C)n2c(=S)[nH]nc2n1 | 74% |
| COc1cc(Br)cc(/C=N/c2ncn[nH]2)c1O | 0% (inactive) |
| Oc1ccc(-c2cn3ccccc3n2)cc1O | 94% |
